# Results reported in PubChem BioAssay.
# Activity calls are given as the source filed them.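 The calls were made as follows, unless noted: active = GFP response above 150% of the DMSO level; inconclusive = fewer than 70 events counted for a yeast strain; inactive = the rest.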
# Key:
# [1] = hit retest on RPL19A-GFP reporter strain – cell-based, S. cerevisiae, flow cytometry, cherry picks, mother/daughter gates, confirmation (AID 2270;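 active = GFP response below 50% of the DMSO control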); settings: 3 h, at 10 µM, stronger effect = lower value, 100 = same GFP as DMSO wells
# [2] = yeast TOR pathway reporter LAP4-GFP change – cell-based, cherry picks, flow cytometry, mother/daughter gates, confirmation (AID 2271;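 active = GFP response above 150% of the DMSO control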;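 also: ratio of sample to DMSO plate mean so 100% equals DMSO level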); settings: S. cerevisiae LAP4-GFP strain, 3 h, at 10 µM, stronger effect = higher value, 100 means same as DMSO control
# Summary of the method: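 System: GFP-fusion yeast strain; Incubation: compound exposure 3 h at 30 °C, end-over-end rotation; Measured by: GFP by flow cytometry; Read-out: median GFP fluorescence as percent of plate-mean DMSO wells; Medium: synthetic complete (SC) yeast growth medium; Compound: single test-compound dose, 10 µM final; Benchmarks: DMSO-only negative wells, rapamycin 400 ng/mL positive wells.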
# [3] = TOR pathway reporter MEP2-GFP, retest of hits – S. cerevisiae, flow cytometry GFP, cherry picks, confirmation (AID 2272;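 active = GFP response above 150% of the DMSO control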;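 also: ratio of well signal to plate DMSO mean so 100% equals DMSO level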); settings: S. cerevisiae MEP2-GFP strain, 3 h, at 10 µM, stronger effect = higher value
# [4] = yeast AGP1-GFP fluorescence change, single-dose – cell-based, flow cytometry, S. cerevisiae, cherry picks, confirmation (AID 2273);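 also: median GFP channel fluorescence over the whole cell population gate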; settings: S. cerevisiae AGP1-GFP strain, 3 h, at 10 µM
# [5] = TOR pathway CIT2 reporter hit retest – S. cerevisiae, GFP fusion, cherry picks, mother/daughter gates, confirmation (AID 2274); settings: S. cerevisiae CIT2-GFP strain, flow cytometry, 3 h, at 10 µM, stronger effect = higher value
# [6] = measured here: daughter cell gate
# [7] = measured here: mother cell gate
# [8] = measured here: daughter cell gate response
# [9] = measured here: mother cell gate response
Structure (SMILES),GFP response vs DMSO [1],"GFP response vs DMSO [1, 6] [%]","GFP response vs DMSO [1, 7] [%]",GFP response relative to DMSO [2],"GFP response relative to DMSO [2, 8] [%]","GFP response relative to DMSO [2, 9] [%]",GFP response vs DMSO [3],"GFP response, % of DMSO [4]","GFP response, % of DMSO [5]","GFP response, % of DMSO [5, 6] [%]","GFP response, % of DMSO [5, 7] [%]"
C=CCOc1ccccc1C(=O)/C=C1/C(=O)Nc2ccccc21,101% (inactive),102,95,142% (inactive),130,148,94.7% (inactive),100% (inactive),91.5% (inactive),95.6,88.2
CCNC(=O)/C(C#N)=C/c1c(N2CC(C)OC(C)C2)nc2ccccn2c1=O (stereo not drawn),97.8% (inactive),99.3,98.1,99.5% (inactive),102,99.4,99% (inactive),106% (inactive),103% (inactive),103,104
Cn1cc(/C=C/c2cc[n+](C)cc2)c2cc(F)ccc21,102% (inactive),102,102,115% (inactive),117,116,134% (inactive),103% (inactive),115% (inactive),116,114
COc1ccc(C(c2c(C)[nH]n(C(N)=S)c2=O)C(C#N)C#N)cc1 (stereo not drawn),105% (inactive),96.2,98.8,317% (active),246,299,104% (inactive),101% (inactive),89.2% (inactive),92.7,79.3
O=C(COc1c(Br)cc(Br)c2cccnc12)N1CCc2ccccc2C1,98.2% (inactive),97.8,97.2,140% (inactive),124,144,112% (inactive),93.2% (inactive),101% (inactive),102,95.6
CC(OC(=O)CSc1ccc([N+](=O)[O-])cc1)C(=O)NCc1ccccc1 (stereo not drawn),101% (inactive),101,101,99.8% (inactive),102,100,100% (inactive),98% (inactive),97.8% (inactive),96.5,96.6
C=CCNC(=O)/C(=C\c1ccc(OC)cc1)NC(=O)c1ccc([N+](=O)[O-])cc1,97.4% (inactive),97.6,98.7,97.3% (inactive),99.7,96.2,96.6% (inactive),100% (inactive),108% (inactive),108,110
Oc1c(Br)cc(Br)cc1C=Nc1cccc2ncccc12,104% (inactive),93.9,98.6,125% (inactive),110,126,103% (inactive),95.7% (inactive),97.3% (inactive),99.2,89.5
Cc1c(Br)c(O)c(Br)c2sc(=O)oc12,96.2% (inactive),101,94.2,125% (inactive),123,129,105% (inactive),101% (inactive),97.3% (inactive),101,94.4
CC(Oc1ccc(Cl)cc1Cl)C(=O)NC1=NN(c2ccccc2)C(=O)C1 (stereo not drawn),95.8% (inactive),98.9,96.4,101% (inactive),101,98.3,98.3% (inactive),102% (inactive),98.3% (inactive),99.1,97.3
Cc1nn(Cc2ccc([N+](=O)[O-])cc2)c(=O)n1-c1cccc(Cl)c1,96% (inactive),96.6,96.6,96.7% (inactive),97.6,96.1,98.3% (inactive),95.4% (inactive),99.7% (inactive),101,99.7
CCOC(=O)C(CC)Sc1ncnc2c1nnn2-c1ccc(F)cc1 (stereo not drawn),94.8% (inactive),95.1,95.8,101% (inactive),101,99.3,96.2% (inactive),94.8% (inactive),96.9% (inactive),97.2,97.3
CCN(CC)C(=O)Cn1c(C)c(/C=C/c2cc[n+](C)cc2)c2ccccc21,107% (inactive),106,106,108% (inactive),110,107,126% (inactive),98.6% (inactive),109% (inactive),110,105
